Key:
Type in all cases: biochemical
[1] = biological target: human recombinant thrombin W60dA (Homo sapiens, UniProt P00734, W413A); experiment: HPLC-based kinetic assay of FXIII AP hydrolysis, W60dA thrombin; conditions: W60dA IIa, pH 7.4, 25 °C, average of at least three independent experiments ± SEM
Procedure, shortened: (§1)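 Synthetic Ac-/-NH2 FXIII (28–41) AP peptides (V34, L34, F34, W34, Y34) were used at 75–2500 µM final in 50 mM H3PO4, 100 mM NaCl, 0.1% PEG, pH 7.4, 25 °C. Recombinant human thrombin (6 nM–1 µM) started the reaction; aliquots were quenched with 12.5% H3PO4, keeping hydrolysis below 17% in 30 min. The (28–37) product was quantified by RP-HPLC against calibration curves. Initial velocities were fitted to V = Vmax/(1+Km/[S]), kcat taken from thrombin concentration, in triplicate.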

[2] = biological target: human recombinant thrombin W215A/E217A (WE) (Homo sapiens, UniProt P00734, E592A/W590A); experiment: HPLC-based kinetic assay of FXIII AP hydrolysis, W215A/E217A
Procedure, shortened: as §1

[3] = biological target: human recombinant thrombin W215A (Homo sapiens, UniProt P00734, W590A); experiment: HPLC-based kinetic assay of FXIII AP hydrolysis, W215A thrombin
Procedure, shortened: as §1

[4] = biological target: human recombinant thrombin I174A (Homo sapiens, UniProt P00734, I542A); experiment: HPLC-based kinetic assay of FXIII AP hydrolysis, I174A thrombin
Procedure, shortened: as §1

[5] = biological target: human recombinant thrombin wild-type (WT) (Homo sapiens, UniProt P00734); experiment: HPLC-based kinetic assay of thrombin-catalyzed hydrolysis of FXIII; conditions: WT IIa, pH 7.4, 25 °C, average of at least three independent experiments ± SEM
Procedure, shortened: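 Recombinant human thrombin hydrolysed acetylated, amidated FXIII (28–41) activation peptides with V, L, F, W or Y at position 34 (final 75–2500 µM). Reactions ran at 25 °C in 50 mM H3PO4, 100 mM NaCl, 0.1% PEG, pH 7.4, with 6 nM–1 µM thrombin, and kept <17% hydrolysis in 30 min. Timed aliquots were quenched with 12.5% H3PO4. The (28–37) product was quantified by C18 RP-HPLC against calibration curves, giving initial velocities. These were fit to V = Vmax/(1 + Km/[S]), and kcat came from thrombin concentration. Runs were in triplicate.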

[6] = biological target: human recombinant thrombin L99A (Homo sapiens, UniProt P00734, L459A); experiment: HPLC-based kinetic assay of FXIII AP hydrolysis, L99A thrombin
Procedure, shortened: as §1

[7] = WE (W215A/E217A) IIa, HPLC assay, pH 7.4, 25 °C, average of at least three independent experiments ± SEM, SEM
[8] = W215A IIa, HPLC assay, pH 7.4, 25 °C, average of at least three independent experiments ± SEM, SEM
[9] = I174A IIa, HPLC assay, pH 7.4, 25 °C, average of at least three independent experiments ± SEM, SEM
[10] = L99A IIa, HPLC assay, pH 7.4, 25 °C, average of at least three independent experiments ± SEM, SEM

“Ac-TVELQGWVPRGVNL-NH2 [FXIII (28–41) W34 AP]” gave a kcat/Km [1] of 1200 ± 120 M⁻¹ s⁻¹, a Km ([1]; SEM) of 976 ± 89 µM and a kcat ([1]; SEM) of 1.21 ± 0.05 s⁻¹. It also gave a kcat/Km ([2]; WE (W215A/E217A) IIa, HPLC assay, pH 7.4, 25 °C, average of at least three independent experiments ± SEM) of 270 ± 35 M⁻¹ s⁻¹, a Km [2, 7] of 1280 ± 161 µM and a kcat [2, 7] of 0.35 ± 0.03 s⁻¹. For the same substance, the “fold decrease in Km over WT thrombin” value ([2]; WE thrombin, current work) was 2 fold, the kcat/Km ([3]; W215A IIa, HPLC assay, pH 7.4, 25 °C, average of at least three independent experiments ± SEM) was 5600 ± 340 M⁻¹ s⁻¹ and the Km [3, 8] was 1030 ± 57 µM. The kcat [3, 8] was 5.76 ± 0.14 s⁻¹, the “fold decrease in Km over WT thrombin” value ([3]; W215A thrombin, current work) was 2 fold and the kcat/Km ([4]; I174A IIa, HPLC assay, pH 7.4, 25 °C, average of at least three independent experiments ± SEM) was 54000 ± 5500 M⁻¹ s⁻¹. The Km [4, 9] was 256 ± 24 µM, the kcat [4, 9] was 13.9 ± 0.52 s⁻¹ and the “fold increase in kcat relative to WT thrombin” value ([4]; I174A thrombin, current work) was 2 fold. The “fold increase in kcat/Km relative to WT thrombin” value ([4]; I174A thrombin, current work) was 4.5 fold, the kcat/Km [5] was 12000 ± 1200 M⁻¹ s⁻¹ and the Km ([5]; SEM) was 637 ± 56 µM. For the same substance, the kcat ([5]; SEM) was 7.62 ± 0.3 s⁻¹, the kcat/Km ([6]; L99A IIa, HPLC assay, pH 7.4, 25 °C, average of at least three independent experiments ± SEM) was 3200 ± 490 M⁻¹ s⁻¹ and the Km [6, 10] was 719 ± 97 µM. For the same substance, the kcat [6, 10] was 2.3 ± 0.17 s⁻¹ and the “fold decrease in kcat relative to WT thrombin” value ([6]; L99A thrombin, current work) was 3 fold.
